Results from ChEMBL document CHEMBL3871264, “Design of a novel thiophene inhibitor of 15-lipoxygenase-1 with both anti-inflammatory and neuroprotective properties” (Eur J Med Chem, 2016).
Active and inactive are the calls of the source. The calls are words filed in the database; no cut-off is given here.

How the values were obtained:
[1] = molecular target: T1, Polyunsaturated fatty acid lipoxygenase ALOX15 (Homo sapiens, UniProt P16050); assay: Inhibition of human 15-LOX-1 assessed as reduction in conversion of linoleic acid to 13(S)-HpODE incubated for 10 mins followed by linoleic acid addition by UV-absorbance analysis
T1 sequence (P16050 whole entry): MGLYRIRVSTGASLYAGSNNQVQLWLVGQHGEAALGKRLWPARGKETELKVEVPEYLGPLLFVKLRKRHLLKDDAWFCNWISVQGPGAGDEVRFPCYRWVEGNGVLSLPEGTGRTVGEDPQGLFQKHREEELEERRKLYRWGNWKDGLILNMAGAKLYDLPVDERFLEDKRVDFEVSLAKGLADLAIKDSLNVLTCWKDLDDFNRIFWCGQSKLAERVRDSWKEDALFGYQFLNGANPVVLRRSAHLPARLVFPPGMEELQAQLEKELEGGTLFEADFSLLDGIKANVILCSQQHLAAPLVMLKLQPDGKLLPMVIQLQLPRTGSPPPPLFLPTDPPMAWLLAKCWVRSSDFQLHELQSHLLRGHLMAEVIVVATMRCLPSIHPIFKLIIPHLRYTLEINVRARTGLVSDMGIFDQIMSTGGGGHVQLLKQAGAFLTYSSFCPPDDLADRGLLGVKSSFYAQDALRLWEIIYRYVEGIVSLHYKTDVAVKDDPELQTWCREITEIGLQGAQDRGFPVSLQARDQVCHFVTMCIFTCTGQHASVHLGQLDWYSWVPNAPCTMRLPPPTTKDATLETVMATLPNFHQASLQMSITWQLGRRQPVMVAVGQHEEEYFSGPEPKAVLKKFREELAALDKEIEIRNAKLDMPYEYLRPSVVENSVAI

[2] = molecular target: T2, Polyunsaturated fatty acid lipoxygenase ALOX15 (Mus musculus) (UniProt P39654); assay: Inhibition of 15-LOX-1 in mouse HT22 cells assessed as protection against glutamate-induced cell impedance at 10 uM incubated up to 8 hrs following glutamate challenge measured up to 20 hrs by real time cell viability assay; type: cell-based; conditions: HT-22
T2 sequence (whole entry): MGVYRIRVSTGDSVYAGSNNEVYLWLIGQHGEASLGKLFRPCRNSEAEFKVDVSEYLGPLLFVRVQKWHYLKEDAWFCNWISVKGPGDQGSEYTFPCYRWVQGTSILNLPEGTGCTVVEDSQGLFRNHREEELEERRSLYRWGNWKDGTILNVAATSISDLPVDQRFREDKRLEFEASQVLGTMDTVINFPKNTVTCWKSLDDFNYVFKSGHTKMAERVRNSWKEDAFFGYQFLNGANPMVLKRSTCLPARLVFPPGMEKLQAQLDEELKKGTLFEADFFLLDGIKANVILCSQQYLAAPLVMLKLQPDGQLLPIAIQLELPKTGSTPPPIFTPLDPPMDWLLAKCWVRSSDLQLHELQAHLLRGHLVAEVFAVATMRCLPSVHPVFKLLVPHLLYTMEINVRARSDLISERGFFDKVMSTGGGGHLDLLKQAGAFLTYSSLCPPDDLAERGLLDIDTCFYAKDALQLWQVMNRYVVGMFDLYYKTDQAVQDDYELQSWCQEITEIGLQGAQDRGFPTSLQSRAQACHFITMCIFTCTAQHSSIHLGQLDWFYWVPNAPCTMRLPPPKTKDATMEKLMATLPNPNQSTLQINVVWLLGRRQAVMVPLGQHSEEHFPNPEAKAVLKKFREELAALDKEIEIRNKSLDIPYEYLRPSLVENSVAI
Procedure, shortened: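 HT-22 cells were seeded at 8x10^3 per well, incubated overnight, then given 4 mM glutamate. Inhibitor was either co-applied (1-20 µM; PD146176 at 1 µM) or added at 10 µM 2, 4, 6 or 8 h after glutamate. Impedance was recorded in real time for 16-20 h, with cell index normalized just before glutamate addition.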

Mus musculus = organism: Mus musculus; assay: Toxicity in C57bl/6 mouse precision-cut lung slices assessed as decrease in tissue viability up to 50 uM after 20 hrs in presence of linoleic acid by lactate dehydrogenase release assay; type: organism-based; conditions: in vivo
Procedure, shortened: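 Mouse lung slices were cultured with inhibitor and 10 μM linoleic acid for 20 h at 37 °C. LDH released into the medium was measured by automated analyzer.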

[3] = molecular target: T3, Polyunsaturated fatty acid lipoxygenase ALOX15 (Homo sapiens) (UniProt P16050); assay: Competitive inhibition of human 15-LOX-1 assessed as apparent Vmax at 15 uM by Lineweaver-Burk plot analysis (reference value: 1.6 +/- 0.2 10^-4abs/s)
T3 sequence (whole entry): T1 sequence (P16050 whole entry)
Procedure, shortened: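 Purified enzyme activity was read as UV absorbance at 234 nm of the product formed from linoleic acid substrate, in 96-well format. Substrate-dependence runs were done with and without inhibitor. Apparent Km and Vmax were derived from Lineweaver-Burk plots.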

[4] = molecular target: T2, Polyunsaturated fatty acid lipoxygenase ALOX15 (Mus musculus); assay: Inhibition of 15-LOX-1 in C57bl/6 mouse precision-cut lung slices assessed as reduction in LPS-stimulated TNFalpha mRNA expression level at 50 uM incubated for 20 hrs followed by LPS stimulation for 4 hrs in presence of linoleic acid by RT-qPCR analysis
Procedure, shortened: (§1)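 Lung slices, 250 μm, were cut from agarose-filled lungs of male C57bl/6 mice aged 8-10 weeks and cultured at 37 °C in 5% CO2 in supplemented DMEM, 3 slices per well. Inhibitor was given for 20 h with 10 μM linoleic acid. For the last 4 h, 10 ng/ml LPS plus 10 ng/ml IFNγ were added. Read-out was RT-qPCR (10 ng cDNA, GAPDH assay included), in duplicate or triplicate wells, as fold change versus LPS/linoleic acid control, with 4-6 independent experiments.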

[5] = molecular target: T2, Polyunsaturated fatty acid lipoxygenase ALOX15 (Mus musculus); assay: Inhibition of 15-LOX-1 in C57bl/6 mouse precision-cut lung slices assessed as reduction in LPS-stimulated IL-1beta mRNA expression level at 50 uM incubated for 20 hrs followed by LPS stimulation for 4 hrs in presence of linoleic acid by RT-qPCR analysis; procedure, shortened: as §1
[6] = molecular target: T2, Polyunsaturated fatty acid lipoxygenase ALOX15 (Mus musculus); assay: Inhibition of 15-LOX-1 in mouse HT22 cells assessed as inhibition of glutamate-induced superoxide production in mitochondria at 10 uM incubated for 14 to 16 hrs by mitoSOX staining based FACS analysis; conditions: HT-22
Procedure, shortened: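 HT-22 cells were seeded at 5x10^4 per well and incubated overnight. They were then given 4 mM glutamate with or without 10 µM inhibitor or 1 µM PD146176 for 14-16 h. Cells were stained with MitoSOX at 2.5 µM final for 30 min at 37 °C, and fluorescence intensity was measured by flow cytometry (488 nm excitation). At least 3 experiments were run, each in triplicate.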

[7] = molecular target: T2, Polyunsaturated fatty acid lipoxygenase ALOX15 (Mus musculus); assay: Inhibition of 15-LOX-1 in C57bl/6 mouse precision-cut lung slices assessed as reduction in LPS-stimulated IL-12b mRNA expression level at 50 uM incubated for 20 hrs followed by LPS stimulation for 4 hrs in presence of linoleic acid by RT-qPCR analysis; procedure, shortened: as §1

CCCCNC(=O)c1cc(-c2ccccc2)sc1N
IC50 [1]: 12.4 µM
inhibition [2]: Active
Activity (Mus musculus): Non-Toxic
Vmax(app) [3]: 1.6 ×10⁻⁴ abs/s
inhibition [4]: 50%
inhibition [5]: 50%
inhibition [6]: Active
inhibition [7]: 50%
